Assay results published in ChEMBL document CHEMBL1127523, “Design and synthesis of side-chain conformationally restricted phenylalanines and their use for structure-activity studies on tachykinin NK-1 receptor” (J Med Chem, 1994).
Starred links: 1 amine or outer side, 2 acyl side, 3 side chain; linkers in the order of their positions; H or OH if unused. Non-standard residues stand in square brackets, D forms with d. Residues, ends and D or L forms follow the SMILES beside them. Gly(9-fluorenyl) = N[C@H](C(=O)O)C1c2ccccc2-c2ccccc21; X1 = O=C([C@@H](N[*:1])C1CCc2ccccc21)[*:2]; Dip = N[C@H](C(=O)O)C(c1ccccc1)c1ccccc1

Legend:
Cavia porcellus [1] = species: Cavia porcellus; assay: Concentration required to inhibit nonspecific binding of [125I]BH-SP to guinea pig ileal membranes; type: functional
Substance-P receptor = Substance-P receptor (Rattus norvegicus, UniProt P14600); assay: Concentration required to inhibit the specific binding of [125I]BH-SP to Neurokinin-1 (NK-1) receptor in rat brain synaptosomes; type: subcellular
Chain of Substance-P receptor (P14600 whole entry): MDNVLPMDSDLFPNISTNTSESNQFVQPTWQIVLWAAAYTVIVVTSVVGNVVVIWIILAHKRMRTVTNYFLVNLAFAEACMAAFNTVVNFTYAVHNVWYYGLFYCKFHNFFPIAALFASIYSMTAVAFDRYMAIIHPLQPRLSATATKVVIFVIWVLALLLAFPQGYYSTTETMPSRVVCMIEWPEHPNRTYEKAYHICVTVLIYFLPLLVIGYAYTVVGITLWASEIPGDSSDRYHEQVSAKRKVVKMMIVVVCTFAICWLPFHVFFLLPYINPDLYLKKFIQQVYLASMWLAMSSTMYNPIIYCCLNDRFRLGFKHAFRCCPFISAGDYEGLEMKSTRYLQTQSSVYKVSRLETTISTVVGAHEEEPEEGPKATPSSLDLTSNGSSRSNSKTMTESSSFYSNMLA

Cavia porcellus [2] = species: Cavia porcellus; assay: Effective concentration required for its inhibition of nonspecific binding to guinea pig ileal membranes; type: functional
Neuromedin-K receptor = biological target: T1, Neuromedin-K receptor (Rattus norvegicus, UniProt P16177); assay: Concentration required to inhibit the specific binding of [125I]BH-ELE to Neurokinin-3 (NK-3) receptor in rat brain synaptosomes; type: subcellular
T1 sequence (P16177 whole entry): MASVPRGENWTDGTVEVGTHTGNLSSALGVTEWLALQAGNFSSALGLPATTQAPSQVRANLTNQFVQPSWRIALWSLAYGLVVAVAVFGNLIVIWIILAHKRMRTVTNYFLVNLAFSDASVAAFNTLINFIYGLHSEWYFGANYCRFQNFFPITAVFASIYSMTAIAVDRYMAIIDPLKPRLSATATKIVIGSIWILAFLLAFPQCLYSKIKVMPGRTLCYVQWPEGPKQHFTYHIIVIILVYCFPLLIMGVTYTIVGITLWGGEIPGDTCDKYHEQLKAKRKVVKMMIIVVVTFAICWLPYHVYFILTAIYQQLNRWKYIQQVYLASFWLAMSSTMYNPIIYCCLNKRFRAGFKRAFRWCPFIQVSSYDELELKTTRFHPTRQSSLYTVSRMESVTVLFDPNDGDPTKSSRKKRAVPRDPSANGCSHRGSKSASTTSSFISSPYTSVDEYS
How it was run: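 Rat brain synaptosomes in Krebs-Ringer phosphate buffer with BSA, bacitracin and glucose. Incubated 15 min at 20 °C with 40 pM [125I]BHELE and increasing peptide concentrations, gamma counted. Triplicates, two to eight independent experiments; nonspecific binding defined with eledoisin 10⁻⁶ M. IC50 estimated from Hill plots of titration curves.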

Substance-K receptor = biological target: T2, Substance-K receptor (Rattus norvegicus, UniProt P16610); assay: Concentration required to inhibit the specific binding of [3H]NKA to Neurokinin-2 (NK-2) receptor in rat duodenum membranes
T2 sequence (P16610 whole entry): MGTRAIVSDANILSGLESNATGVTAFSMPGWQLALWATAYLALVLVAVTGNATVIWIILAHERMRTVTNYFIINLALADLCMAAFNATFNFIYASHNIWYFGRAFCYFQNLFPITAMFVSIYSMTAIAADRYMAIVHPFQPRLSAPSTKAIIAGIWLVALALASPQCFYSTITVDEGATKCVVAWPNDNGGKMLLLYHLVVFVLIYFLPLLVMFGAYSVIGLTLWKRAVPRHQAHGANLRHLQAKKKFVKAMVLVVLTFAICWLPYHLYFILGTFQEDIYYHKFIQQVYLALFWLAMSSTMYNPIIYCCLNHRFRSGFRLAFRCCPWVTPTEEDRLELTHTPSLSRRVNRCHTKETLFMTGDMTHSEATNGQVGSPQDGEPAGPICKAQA

Cavia porcellus [3] = species: Cavia porcellus; assay: pKB value of compound was determined in presence of antagonist RP-67580 at conc. of 10e-7 M; type: functional

Row | Structure (SMILES) | IC50 (Cavia porcellus [1]) [nM] | IC50 (Substance-P receptor) [nM] | EC50 (Cavia porcellus [2]) [nM] | IC50 (Neuromedin-K receptor) [nM] | IC50 (Substance-K receptor) [nM] | pKb (Cavia porcellus [3])
1 | CSCC[C@H](NC(=O)[C@H](CC(C)C)NC(=O)CNC(=O)[C@H](Cc1ccccc1)NC(=O)[C@@H](NC(=O)[C@H](CCC(N)=O)NC(=O)[C@H](CCC(N)=O)NC(=O)[C@@H]1CCCN1C(=O)[C@H](CCCCN)NC(=O)[C@@H]1CCCN1C(=O)[C@@H](N)CCCN=C(N)N)[C@@H]1CCc2ccccc21)C(N)=O [listing 1 of 2 here] | 23 | 54 | 6.9 | 2100 | 530 | –
2 | CSCC[C@H](NC(=O)[C@H](CC(C)C)NC(=O)CNC(=O)[C@H](Cc1ccccc1)NC(=O)[C@@H](NC(=O)[C@H](CCC(N)=O)NC(=O)[C@H](CCC(N)=O)NC(=O)[C@@H]1CCCN1C(=O)[C@H](CCCCN)NC(=O)[C@@H]1CCCN1C(=O)[C@@H](N)CCCN=C(N)N)[C@@H]1CCc2ccccc21)C(N)=O [listing 2 of 2 here] | – | – | – | – | – | 7.06
3 | CSCC[C@H](NC(=O)[C@H](CC(C)C)NC(=O)CNC(=O)[C@@H](NC(=O)[C@H](Cc1ccccc1)NC(=O)[C@H](CCC(N)=O)NC(=O)[C@H](CCC(N)=O)NC(=O)[C@@H]1CCCN1C(=O)[C@H](CCCCN)NC(=O)[C@@H]1CCCN1C(=O)[C@@H](N)CCCN=C(N)N)[C@@H]1CCc2cc3ccccc3cc21)C(N)=O | – | 28 | 2.8 | 180 | 57 | –
4 | CSCC[C@H](NC(=O)[C@H](CC(C)C)NC(=O)CNC(=O)[C@H](Cc1ccccc1)NC(=O)[C@@H](NC(=O)[C@H](CCC(N)=O)NC(=O)[C@H](CCC(N)=O)NC(=O)[C@@H]1CCCN1C(=O)[C@H](CCCCN)NC(=O)[C@@H]1CCCN1C(=O)[C@@H](N)CCCN=C(N)N)[C@H]1CCc2ccccc21)C(N)=O | – | 3.1 | 1.2 | 2200 | 380 | –
5 | CSCC[C@H](NC(=O)[C@H](CC(C)C)NC(=O)[C@@H]1CCCN1C(=O)[C@H](Cc1ccccc1)NC(=O)[C@H](Cc1ccccc1)NC(=O)[C@H](CCC(N)=O)NC(=O)[C@H](CCC(N)=O)NC(=O)[C@@H]1CCCN1C(=O)[C@H](CCCCN)NC(=O)[C@@H]1CCCN1C(=O)[C@@H](N)CCCN=C(N)N)C(N)=O | – | – | – | – | – | 6.97
6 | CSCC[C@H](NC(=O)[C@H](CC(C)C)NC(=O)CNC(=O)[C@H](Cc1ccccc1)NC(=O)[C@@H](NC(=O)[C@H](CCC(N)=O)NC(=O)[C@H](CCC(N)=O)NC(=O)[C@@H]1CCCN1C(=O)[C@H](CCCCN)NC(=O)[C@@H]1CCCN1C(=O)[C@@H](N)CCCN=C(N)N)C1CCc2cc3ccccc3cc21)C(N)=O (some centres not stated) [listing 1 of 2 here] | 49 | 48 | 6.9 | 1600 | 120 | –
7 | CSCC[C@H](NC(=O)[C@H](CC(C)C)NC(=O)CNC(=O)[C@H](Cc1ccccc1)NC(=O)[C@@H](NC(=O)[C@H](CCC(N)=O)NC(=O)[C@H](CCC(N)=O)NC(=O)[C@@H]1CCCN1C(=O)[C@H](CCCCN)NC(=O)[C@@H]1CCCN1C(=O)[C@@H](N)CCCN=C(N)N)C1CCc2cc3ccccc3cc21)C(N)=O (some centres not stated) [listing 2 of 2 here] | – | – | – | – | – | 7.3
8 | CSCC[C@H](NC(=O)[C@H](CC(C)C)NC(=O)CNC(=O)[C@H](Cc1ccccc1)NC(=O)[C@@H](NC(=O)[C@H](CCC(N)=O)NC(=O)[C@H](CCC(N)=O)NC(=O)[C@@H]1CCCN1C(=O)[C@H](CCCCN)NC(=O)[C@@H]1CCCN1C(=O)[C@@H](N)CCCN=C(N)N)C1c2ccccc2-c2ccccc21)C(N)=O | 110 | 1400 | 9.5 | 3100 | 690 | –
9 | CSCC[C@H](NC(=O)[C@H](CC(C)C)NC(=O)CNC(=O)[C@H](Cc1ccccc1)NC(=O)/C(=C\c1ccccc1)NC(=O)[C@H](CCC(N)=O)NC(=O)[C@H](CCC(N)=O)NC(=O)[C@@H]1CCCN1C(=O)[C@H](CCCCN)NC(=O)[C@@H]1CCCN1C(=O)[C@@H](N)CCCN=C(N)N)C(N)=O | – | – | – | – | – | 7.15
10 | CSCC[C@H](NC(=O)[C@H](CC(C)C)NC(=O)CNC(=O)[C@H](Cc1ccccc1)NC(=O)[C@@H](NC(=O)[C@H](CCC(N)=O)NC(=O)[C@H](CCC(N)=O)NC(=O)[C@@H]1CCCN1C(=O)[C@H](CCCCN)NC(=O)[C@@H]1CCCN1C(=O)[C@@H](N)CCCN=C(N)N)C1Cc2ccccc2C1)C(N)=O | – | 2300 | 1300 | > 10000 | 1700 | –
11 | CSCC[C@H](NC(=O)[C@H](CC(C)C)NC(=O)CNC(=O)[C@@H](NC(=O)[C@H](Cc1ccccc1)NC(=O)[C@H](CCC(N)=O)NC(=O)[C@H](CCC(N)=O)NC(=O)[C@@H]1CCCN1C(=O)[C@H](CCCCN)NC(=O)[C@@H]1CCCN1C(=O)[C@@H](N)CCCN=C(N)N)C(c1ccccc1)c1ccccc1)C(N)=O [listing 1 of 2 here] | 260 | – | 15 | – | – | –
12 | CSCC[C@H](NC(=O)[C@H](CC(C)C)NC(=O)CNC(=O)[C@@H](NC(=O)[C@H](Cc1ccccc1)NC(=O)[C@H](CCC(N)=O)NC(=O)[C@H](CCC(N)=O)NC(=O)[C@@H]1CCCN1C(=O)[C@H](CCCCN)NC(=O)[C@@H]1CCCN1C(=O)[C@@H](N)CCCN=C(N)N)C(c1ccccc1)c1ccccc1)C(N)=O [listing 2 of 2 here] | – | – | – | – | – | 6.9
13 | CSCC[C@H](NC(=O)[C@H](CC(C)C)NC(=O)CNC(=O)[C@H](CCc1ccccc1)NC(=O)[C@H](Cc1ccccc1)NC(=O)[C@H](CCC(N)=O)NC(=O)[C@H](CCC(N)=O)NC(=O)[C@@H]1CCCN1C(=O)[C@H](CCCCN)NC(=O)[C@@H]1CCCN1C(=O)[C@@H](N)CCCN=C(N)N)C(N)=O | 74 | – | 2.8 | 1900 | 450 | –
14 | CSCC[C@H](NC(=O)[C@H](CC(C)C)NC(=O)CNC(=O)[C@H](Cc1ccccc1)NC(=O)[C@H](CCc1ccccc1)NC(=O)[C@H](CCC(N)=O)NC(=O)[C@H](CCC(N)=O)NC(=O)[C@@H]1CCCN1C(=O)[C@H](CCCCN)NC(=O)[C@@H]1CCCN1C(=O)[C@@H](N)CCCN=C(N)N)C(N)=O [listing 1 of 2 here] | 19 | – | 5.8 | > 10000 | 1900 | –
15 | CSCC[C@H](NC(=O)[C@H](CC(C)C)NC(=O)CNC(=O)[C@H](Cc1ccccc1)NC(=O)[C@H](CCc1ccccc1)NC(=O)[C@H](CCC(N)=O)NC(=O)[C@H](CCC(N)=O)NC(=O)[C@@H]1CCCN1C(=O)[C@H](CCCCN)NC(=O)[C@@H]1CCCN1C(=O)[C@@H](N)CCCN=C(N)N)C(N)=O [listing 2 of 2 here] | – | – | – | – | – | 7.25
16 | CSCC[C@H](NC(=O)[C@H](CC(C)C)NC(=O)[C@@H]1CCCN1C(=O)[C@@H](NC(=O)[C@H](Cc1ccccc1)NC(=O)[C@H](CCC(N)=O)NC(=O)[C@H](CCC(N)=O)NC(=O)[C@@H]1CCCN1C(=O)[C@H](CCCCN)NC(=O)[C@@H]1CCCN1C(=O)[C@@H](N)CCCN=C(N)N)C(c1ccccc1)c1ccccc1)C(N)=O (H-RPKPQQF[Dip]PLM-NH2) | 260 | 2500 | 20 | > 10000 | 6000 | –
17 | CSCC[C@H](NC(=O)[C@H](CC(C)C)NC(=O)[C@@H]1CCCN1C(=O)[C@@H](NC(=O)[C@H](Cc1ccccc1)NC(=O)[C@H](CCC(N)=O)NC(=O)[C@H](CCC(N)=O)NC(=O)[C@@H]1CCCN1C(=O)[C@H](CCCCN)NC(=O)[C@@H]1CCCN1C(=O)[C@@H](N)CCCN=C(N)N)C1c2ccccc2-c2ccccc21)C(N)=O (H-RPKPQQF[Gly(9-fluorenyl)]PLM-NH2) | – | 3.3 | 1.7 | 15000 | 1300 | –
18 | CSCC[C@H](NC(=O)[C@H](CC(C)C)NC(=O)CNC(=O)[C@@H](NC(=O)[C@@H](NC(=O)[C@H](CCC(N)=O)NC(=O)[C@H](CCC(N)=O)NC(=O)[C@@H]1CCCN1C(=O)[C@H](CCCCN)NC(=O)[C@@H]1CCCN1C(=O)[C@@H](N)CCCN=C(N)N)C1CCc2ccccc21)C1c2ccccc2-c2ccccc21)C(N)=O (some centres not stated) (H-RPKPQQ[X1][Gly(9-fluorenyl)]GLM-NH2) | 7.9 | 29 | 3.4 | 450 | 110 | –
